This is an account of results in ChEMBL document CHEMBL1155235 (Eur J Med Chem, 2009).

Experiment [1] deals with Cannabinoid receptor 1 (Mus musculus) (UniProt P47746). Put plainly: Agonist activity at CB1 receptor in CD1 mouse vas deferens assessed as inhibition of electrically-evoked contraction at 0.01 to 1 nM after 15 mins. It counts as functional, tissue-based. The method in brief:
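Vasa deferentia from male CD-1 mice (25–30 g) cycled through 5 min stimulation (15 pulses per min, 70 V, 15 Hz, 2 ms) and 10 min rest, with isometric force recorded. Doses were added stepwise at 15 min intervals, and Krebs was replaced before each dose. Inhibition was read 15 min after each dose against the last pre-agonist contraction (100%). One curve was built per tissue.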

The target in experiment [2] is T1, Cannabinoid receptor 1 (Rattus norvegicus, UniProt P20272). As to the kind of experiment: Displacement of [3H]SR141716A from CB1 receptor in rat cerebellar membrane after 90 mins by scintillation counting. It counts as cell membranes, Cerebellum. In a few lines:
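Compounds were dissolved in DMSO, then diluted in 20 mM HEPES pH 7.4 with 1 mM MgCl2 and 0.5% fatty-acid-free BSA. Incubation was 30 °C for 90 min, stopped with ice-cold buffer and filtered on GF/C. Ki was derived by Cheng–Prusoff using fixed, independently measured Kd.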
(Displacement assays read how much labelled ligand stays bound in the presence of the test substance.)

Experiment [3] has as its target T2, Fatty-acid amide hydrolase 1 (Rattus norvegicus) (UniProt P97612).
T2 sequence (whole entry): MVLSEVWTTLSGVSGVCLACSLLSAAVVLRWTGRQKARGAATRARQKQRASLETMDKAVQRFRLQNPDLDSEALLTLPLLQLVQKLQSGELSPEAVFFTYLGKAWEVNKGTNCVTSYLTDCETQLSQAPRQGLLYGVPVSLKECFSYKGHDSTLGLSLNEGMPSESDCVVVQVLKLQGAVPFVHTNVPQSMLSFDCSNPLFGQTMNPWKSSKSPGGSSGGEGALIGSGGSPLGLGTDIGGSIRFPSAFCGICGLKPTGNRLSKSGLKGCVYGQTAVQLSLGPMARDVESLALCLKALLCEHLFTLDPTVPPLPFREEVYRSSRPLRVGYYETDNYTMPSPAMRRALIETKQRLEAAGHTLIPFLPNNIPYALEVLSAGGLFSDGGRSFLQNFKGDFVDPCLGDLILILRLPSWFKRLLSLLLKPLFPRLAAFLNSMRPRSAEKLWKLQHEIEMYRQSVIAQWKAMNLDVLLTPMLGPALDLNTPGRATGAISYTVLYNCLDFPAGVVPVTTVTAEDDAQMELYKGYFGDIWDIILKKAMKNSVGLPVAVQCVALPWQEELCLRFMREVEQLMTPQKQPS
As to the kind of experiment: Inhibition of FAAH in rat brain homogenates assessed as membrane bound [3H]anandamide level at 0.1 uM relative to control. It counts as tissue-based. More on the design: scale not given: the % may be the effect or the level left. The method in brief: (§1)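 Brain membrane FAAH. Tissue was homogenized in 50 mM Tris pH 8 with 0.32 M sucrose, spun at 1000g for 5 min, and the supernatant spun at 45,000g for 30 min. The pellet was solubilized in Tris at 0–4 °C, protein measured by Bradford, and samples stored at −70 °C. Substrate was arachidonyl-[1-3H]-ethanolamide, and [3H]ethanolamine was counted in the aqueous phase after chloroform extraction. Conditions were linear in time and protein; activity is given as % of control at 10^-6 and 10^-7 M.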

Experiment [4] deals with T2, Fatty-acid amide hydrolase 1 (Rattus norvegicus). Put plainly: Inhibition of FAAH in rat brain homogenates assessed as membrane bound [3H]anandamide level at 1 uM relative to control. Format: tissue-based. Details: scale not given: the % may be the effect or the level left. The method in brief:
as §1

The target of experiment [5] is T1, Cannabinoid receptor 1. Put plainly: Displacement of [3H]WIN-55212-2 from CB1 receptor in rat cerebellar membrane after 90 mins by scintillation counting. It counts as cell membranes, Cerebellum. In a few lines:
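Cerebellar membranes incubated in triplicate with radioligand ([3H]SR141716A 0.4 nM; [3H]WIN-55212-2 1 nM) and compound at 10^-5 to 10^-12 M final. Compounds were dissolved in DMSO, then diluted in 20 mM HEPES pH 7.4 with 1 mM MgCl2 and 0.5% fatty-acid-free BSA. Incubation was 30 °C for 90 min, stopped with ice-cold buffer and filtered on GF/C. Ki was derived by Cheng–Prusoff using fixed, independently measured Kd.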

For experiment [6], the target named is T3, Cannabinoid receptor 2 (Rattus norvegicus) (UniProt Q9QZN9).
T3 sequence (whole entry): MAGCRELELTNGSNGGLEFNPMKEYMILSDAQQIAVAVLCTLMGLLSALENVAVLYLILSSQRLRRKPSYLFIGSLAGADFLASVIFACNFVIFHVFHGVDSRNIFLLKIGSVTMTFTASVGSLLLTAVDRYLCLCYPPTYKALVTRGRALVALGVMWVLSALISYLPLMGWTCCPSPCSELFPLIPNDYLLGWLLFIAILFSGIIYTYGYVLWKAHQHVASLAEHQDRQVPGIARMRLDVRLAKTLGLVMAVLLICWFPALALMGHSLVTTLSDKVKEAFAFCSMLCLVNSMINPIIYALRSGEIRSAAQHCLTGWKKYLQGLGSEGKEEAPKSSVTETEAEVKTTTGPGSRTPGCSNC
As to the kind of experiment: Displacement of [3H]WIN-55212-2 from CB2 receptor in rat cerebellar membrane at 0.001 nM after 90 mins by scintillation counting. It counts as cell membranes. To be noted: Cerebellum.

For experiment [7], the target named is T3, Cannabinoid receptor 2 (Rattus norvegicus). As to the kind of experiment: Displacement of [3H]WIN-55212-2 from CB2 receptor in rat cerebellar membrane at 10 uM after 90 mins by scintillation counting. Format: cell membranes. The note with it: Cerebellum.

Structures are written as SMILES. pKi: −log10 of the molar value. Activity calls are given as the source filed them. The calls are words filed in the database; no cut-off is given here.

Sequence of Cannabinoid receptor 1 (Mus musculus) (P47746 whole entry): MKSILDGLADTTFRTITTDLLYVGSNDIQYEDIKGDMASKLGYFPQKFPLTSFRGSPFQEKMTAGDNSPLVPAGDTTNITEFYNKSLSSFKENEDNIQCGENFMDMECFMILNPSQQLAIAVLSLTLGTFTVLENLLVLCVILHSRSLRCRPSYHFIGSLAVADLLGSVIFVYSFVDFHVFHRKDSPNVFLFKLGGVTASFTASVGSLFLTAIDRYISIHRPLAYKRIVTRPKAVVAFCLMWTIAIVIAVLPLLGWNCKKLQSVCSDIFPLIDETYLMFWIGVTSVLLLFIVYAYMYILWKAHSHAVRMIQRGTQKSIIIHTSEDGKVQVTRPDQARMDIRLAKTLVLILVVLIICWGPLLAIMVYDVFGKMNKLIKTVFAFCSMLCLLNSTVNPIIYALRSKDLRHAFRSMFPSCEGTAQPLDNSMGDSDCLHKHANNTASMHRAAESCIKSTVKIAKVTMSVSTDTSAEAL
T1 sequence (P20272 whole entry): as the sequence (P47746 whole entry) above, with D95E counted along it

Consider `CCCCC/C=C\C/C=C\C/C=C\C/C=C\CCCCNS(=O)(=O)NCCC`, for which the inhibition result in experiment [1] was “inactive”. Further, the pKi (usually the Ki on a negative log10 scale, so that one unit is a factor of ten) at Cannabinoid receptor 1 [2] is 5.63.

In the case of `NS(=O)(=O)NC1C2CC3CC(C2)CC1C3` (configuration not stated), in experiment [1], the inhibition result is “inactive”.

For `CCCCCCCCCCCCNS(N)(=O)=O`, the Activity in experiment [3] was found to be 108%; in experiment [4], 99.3%.

Take `CCCCCCCCCCCCCCCCCCNS(=O)(=O)NCCC`: the pKi at Cannabinoid receptor 1 [5] was under 5.00; at Cannabinoid receptor 1 [2], 5.04. Moreover, in experiment [1], the inhibition entry was “inactive”. The Activity in experiment [3] amounted to 109%; in experiment [4], 110%. Moreover, the outcome in experiment [6] and in experiment [7] was inactive.

In the case of `CCCCCCCCCCCCCCCCCCNS(N)(=O)=O`, the inhibition result in experiment [1] was “inactive”. Further, the Activity in experiment [3] is 106%; in experiment [4] it was 99.4%. Further, on Cannabinoid receptor 1 [2], the pKi was under 5.00.

As to `CCCNS(=O)(=O)NC(C)C12CC3CC(CC(C3)C1)C2` (configuration not stated), the pKi was under 4.00 on Cannabinoid receptor 1 [5] and under 5.00 on Cannabinoid receptor 1 [2]. The inhibition result in experiment [1] is “inactive”. Also, the outcome in experiment [6] and in experiment [7] was inactive.

On to `CCCCCCCCCCCCCCNS(N)(=O)=O`, for which the Activity in experiment [3] and in experiment [4] was 109% in each case.

For the molecule `CCCCCCCCCCCCCCCCNS(N)(=O)=O`, the Activity in experiment [3] is 114%; in experiment [4], 103%.

In the case of `CCCCC/C=C\C/C=C\C/C=C\C/C=C\CCCCNS(N)(=O)=O`, the inhibition entry in experiment [1] is “inactive”. In addition, the pKi at Cannabinoid receptor 1 [2] is 5.40.

For the molecule `CCCCC/C=C\C/C=C\CCCCCCCCNS(=O)(=O)NCCC`, the inhibition entry in experiment [1] is “inactive”. Besides, the pKi on Cannabinoid receptor 1 [2] is 5.14.

Regarding `CCCCCCCC/C=C\CCCCCCCCNS(=O)(=O)NCCC`, the inhibition entry in experiment [1] was “inactive”. For the same molecule, the Activity in experiment [3] is 101%; in experiment [4], 96.5%. At Cannabinoid receptor 1 [2], this molecule showed a pKi of under 5.00.

With `CCCCCCCC/C=C\CCCCCCCCNS(N)(=O)=O`, the inhibition entry in experiment [1] is “inactive”. Besides, the Activity in experiment [3] is 100%; in experiment [4], 102%. The molecule also showed a pKi at Cannabinoid receptor 1 [2] of 5.72.

As to `CCCCC/C=C\C/C=C\CCCCCCCCNS(N)(=O)=O`, the inhibition result in experiment [1] was “inactive”. Besides, the negative logarithm of the Ki (pKi) on Cannabinoid receptor 1 [2] is 5.19.

Regarding `CCCNS(=O)(=O)NC1C2CC3CC(C2)CC1C3` (configuration not stated), the pKi was under 5.00 at Cannabinoid receptor 1 [5] and 5.18 on Cannabinoid receptor 1 [2]. In addition, the inhibition result in experiment [1] was “inactive”. For the same molecule, the result in experiment [6] and in experiment [7] was inactive.

On to `CCCNS(=O)(=O)NC12CC3CC(CC(C3)C1)C2`, for which the pKi on Cannabinoid receptor 1 [5] is 5.37; at Cannabinoid receptor 1 [2], 5.07. Moreover, in experiment [1], the inhibition entry is “inactive”. In addition, the Activity in experiment [3] was 90.4%; in experiment [4], 92.6%. The outcome in experiment [6] and in experiment [7] was inactive.

In the case of `CC(NS(N)(=O)=O)C12CC3CC(CC(C3)C1)C2` (configuration not stated), the inhibition entry in experiment [1] is “inactive”.
